Compound activity (PubChem)
Compounds with a hit are over-represented: about 4.5% of the library has one in this group of screens.
OX1R antag-1 – human HCRTR1 antagonism | O43613 | CHO/OX1R cells, Fluo-8 calcium fluorescence, orexin A | inhibition, % at 5 µM | hit rate 0.43% among 330,000 | AID 434989;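 active = inhibition above its plate's threshold, mean inhibition of all tested compounds on the plate plus 3 SD, cut at about 37% in these data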;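 note: 0% = orexin A challenge wells and 100% = SB-334867-A antagonist wells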
Target sequence (O43613 whole entry, looked up): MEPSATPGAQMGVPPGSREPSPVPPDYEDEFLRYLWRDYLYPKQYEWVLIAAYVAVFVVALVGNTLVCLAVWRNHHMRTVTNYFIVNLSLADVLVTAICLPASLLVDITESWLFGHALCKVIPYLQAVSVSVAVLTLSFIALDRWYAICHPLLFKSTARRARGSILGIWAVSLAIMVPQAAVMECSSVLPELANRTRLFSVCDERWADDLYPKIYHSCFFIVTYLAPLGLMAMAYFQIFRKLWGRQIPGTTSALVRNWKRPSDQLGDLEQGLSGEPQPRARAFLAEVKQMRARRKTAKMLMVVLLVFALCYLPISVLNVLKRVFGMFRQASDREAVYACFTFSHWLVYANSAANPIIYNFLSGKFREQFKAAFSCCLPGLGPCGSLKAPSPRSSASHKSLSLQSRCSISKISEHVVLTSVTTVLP
TAAR1 ag – human TAAR1 agonism; CHO RD-HGA16 TAAR1, Fluo-8 calcium fluorescence; vehicle wells 0%, saturating PEA agonist 100%; AID 624467; activation, % at 3 µM; hit rate 0.99% among 360,000;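 active = activation above the mean activation of all test compounds in the run plus 3 SD, cut at about 38% in these data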
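Repeats: no replicates (n 1) | Material: CHO-derived RD-HGA16 cells with stable Gα16 and human TAAR1 | Technique: Kinetic Fluo-8 calcium fluorescence | Schedule: 17-24 h seeding, 75 min 37 °C dye, 30 min RT | Evaluation: % activation from peak over basal fluorescence ratio, DMSO-to-PEA scaled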
GPR7 antag – blocks human GPR7 receptor signaling; GPR7-expressing cells, fluorescence antagonist assay; hit rate 1.1% among 290,000; inhibition, % at 4.4 µM; P48145; in the data active = inhibition above about 16%, passing the limit was not always enough;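 note: cells stimulated with the agonist NPW; 0% = agonist with vehicle and 100% = vehicle without agonist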
TAAR1 antagonist – human TAAR1 antagonism; AID 624466; CHO RD-HGA16 TAAR1, Fluo-8 calcium fluorescence, antagonist; Q96RJ0; hit rate 1.5% among 360,000; inhibition, % at 3 µM;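 active = inhibition above a per-plate cutoff, the mean inhibition of test compounds on that plate plus 3 SD, cut at about 49% in these data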;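 note: 0% = DMSO plus EC80 beta-PEA response and 100% = DMSO alone without agonist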
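Test system – hTAAR1-expressing CHO RD-HGA16 cells, Gα16-coupled · Also added – β-PEA at EC80 concentration, post-compound challenge · Compound – 3 µM, single point · Incubation – dye loading 75 min at 37 °C, then 30 min room temperature · Measured by – Fluo-8 intracellular calcium dye fluorescence, real-time kinetic reads · Benchmarks – vehicle and agonist controls · Replicates – singlicate, one well per test compound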
OX1R antag-2 – antagonists of human orexin 1 receptor (OX1R); AID 485270; hit rate 1.8% among 330,000; OX1R-expressing cells, FRET antagonist read-out; inhibition, % at 6.6 µM; O43613; in the data active = inhibition mostly above about 38%, no sharp cut-off; inactive = mostly below about 40%;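 note: 0% = agonist challenge alone and 100% = reference antagonist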
CHO parental Ca – counter-screen: ATP calcium response change in parental CHO cells. inhibition, % at 5.6 µM. parental CHO-K1, ATP-induced calcium, Fluo-8 fluorescence. hit rate 0.63% among 330,000;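 active = inhibition above that plate's mean sample inhibition plus 3 SD, cut at about 26% in these data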;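 note: 0% = ATP-challenged DMSO wells and 100% = DMSO wells without ATP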
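Test system: untransfected parental CHO cell line; also added: ATP stimulus; dosing: 5.6 µM, single dose; signal: calcium-sensitive Fluo-8 fluorescence; measure: percent inhibition of ATP-evoked calcium rise, normalized to controls; benchmarks: low control ATP plus DMSO, high control DMSO only; replication: one well per compound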
OX1R Ca confirm – OX1R (human) antagonism, confirmed; CHO/OX1R cells, orexin A calcium Fluo-8 fluorescence; inhibition, % at 5 µM; shares compounds with OX1R antag-1; AID 492963; hit rate 38% among 1,100; in the data active = inhibition above about 29%;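 note: 0% = agonist challenge alone and 100% = reference antagonist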
CHO Ca triplic – counter-screen: parental CHO calcium response change, triplicate; AID 492965; hit rate 9.3% among 1,100; parental CHO-K1, ATP-induced calcium, Fluo-8 fluorescence; inhibition, % at 5.6 µM; shares compounds with OX1R antag-1;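 active = inhibition above a per-plate limit, the mean inhibition of that plate's test compounds plus 3 SD, cut at about 25% in these data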;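 note: 0% = ATP challenge with DMSO and 100% = DMSO without ATP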
OX1R HTRF confirm – confirmation of human orexin 1 receptor antagonists, HTRF format; shares compounds with OX1R antag-2; OX1R-expressing cells, HTRF antagonist assay; inhibition, % at 6.6 µM; hit rate 49% among 1,800; AID 492964; in the data active = inhibition above about 55%;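 note: CHO cells expressing OX1R stimulated with orexin A at about EC80; 0% = agonist challenge alone and 100% = reference antagonist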
CHO-K1 HTRF – counter-screen: parental CHO-K1 HTRF response; shares compounds with OX1R antag-2; hit rate 48% among 1,800; parental CHO-K1 cells, HTRF counterscreen; inhibition, % at 6.6 µM; in the data active = inhibition above about 17%;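 note: 0% = agonist challenge with vehicle and 100% = vehicle alone without agonist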
* hit, by the source's call; · = no result given.

SMILES	OX1R antag-1	TAAR1 ag	GPR7 antag	TAAR1 antagonist	OX1R antag-2	CHO parental Ca	OX1R Ca confirm	CHO Ca triplic	OX1R HTRF confirm	CHO-K1 HTRF
COc1ccc(-c2nc(/C=C3\C(C)=Nc4ccccc43)c(O)o2)cc1	30	4	-3	34	49	23	23	5	·	·
COc1ccc(NC(=O)CCc2nc(-c3ccc(C)cc3)no2)cc1Cl	34	24	-15	13	56	16	5	6	·	·
COc1cccc(OC)c1C(=O)Nc1cccc(-n2cnnn2)c1	26	1	0	3	88*	-19	28	-5	80*	0
CCn1c(SCC(=O)Nc2sc3c(c2C#N)CCCC3)nnc1-c1ccco1	31	10	-9	-17	94*	-22	21	-15	78*	-1
Cc1ccc(NC(=O)c2noc3c2CCc2ccccc2-3)cc1	-23	12	-11	20	22	-8	·	·	·	·
CC(C)OC(=O)c1ccc(NC(=S)NC(=O)c2cncc(Br)c2)cc1	-16	-1	3	-6	-8	-18	·	·	·	·
O=C(O)CCn1c(SCCOc2ccccc2)nc2ccccc21	58*	3	7	-5	87*	-8	32*	0	75*	9
CCc1sc(C(=O)Nc2nc(-c3ccccn3)cs2)cc1C	38	·	·	·	52*	-11	19	-7	32	10
CCOC(=O)[C@@H](C)N(Cc1ccc(OC)cc1)S(=O)(=O)N(Cc1ccccc1)[C@H](C(=O)OC)C(C)C	50*	2	·	15	9	7	7	58*	·	·
Cc1ccc(C)c(NS(=O)(=O)c2cc(C(=O)Nc3cccc(N(C)S(C)(=O)=O)c3)ccc2C)c1	65*	15	2	23	34	16	36*	-8	·	·
CC(CSc1nc2ccccc2s1)Cn1c(N2CCCC2)nc2c1c(=O)[nH]c(=O)n2C (stereo unspecified)	61*	5	-1	9	94*	-19	35*	-18	87*	-2
O=C(COc1ccc2ccc(=O)oc2c1)Nc1cccc(S(=O)(=O)N2CCCCC2)c1	34	19	·	32	21	1	21	21	·	·
O=C(CCCN1C(=O)/C(=C/c2cccs2)SC1=S)Nc1cccc(O)c1	45*	5	5	45	67*	2	33*	7	59*	7
Cc1cc(C)cc(N(C(=O)c2ccccn2)C(C(=O)NC2CCCCC2)c2cccs2)c1 (stereo unspecified)	48*	-3	-5	-21	64*	-23	6	-17	67*	0
O=C(COc1ccccc1Cl)Nc1ccc2[nH]c(=O)[nH]c2c1	·	2	·	-17	·	·	·	·	·	·
CC(C)=CCC/C(C)=C/CNC(=O)C[C@H]1C[C@H](C(=O)N2CCCCC2)[C@@]2(C)c3[nH]c4cc(CCC(=O)N(C)C)ccc4c3CCN2C1=O	49*	·	·	·	28	-13	21	-11	·	·
CC(C)OC(=O)NCCOC(=O)Nc1ccc(Cl)cc1	29	8	-1	16	4	6	11	9	·	·
C#CCN(Cc1ccccc1)S(=O)(=O)C=C	3	15	·	2	12	-10	·	·	·	·
CC(C)N(Cc1ccccc1)C(=O)CN1C(=O)NC(Cc2ccccc2)(c2ccccc2)C1=O (stereo unspecified)	28	-1	-9	-18	81*	-17	42*	-14	87*	-15
COc1ccccc1C(=O)Nc1nc(-c2ccc(S(=O)(=O)N3CCOCC3)cc2)cs1	33	31	-2	69*	89*	24	56*	29*	58*	15
CN1CCCN(c2ccc([N+](=O)[O-])cc2)CC1	-9	7	17	-29	23	-7	·	·	·	·
